Several values for one entry are separate records, joined by “and”; a condition that tells them apart may be missing. Equal entries are not always repeated. Where two headings read alike, the source gives them in different places. Marks after values point to notes of the source that are not given here.
What was measured:
[1] = system: established intracerebral melanoma; conditions: versus 0% of vehicle control mice (p = 0.0076); cited from earlier work
[2] = system: GL261 glioma model; conditions: cited from earlier work
[3] = system: PBMCs; experiment: Immune monitoring of patient PBMCs; format: in vivo, human; conditions: for Th1 to Th2 ratio: % CD3+ CD4+ IFN-γ+ divided by % CD3+ CD4+ IL-4+ T cells; for Cytotoxic CD8 to Treg ratio: % CD3+ CD8+ IFN-γ+ divided by % CD3+ CD4+ CD25+ Foxp3+ cells
How it was run: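 PBMCs were taken at C1D1 0 and 4 h, C1D2 0 h, and C1D8 0 and 4 h, then isolated from heparinised blood on Ficoll 1077. Cells were held 4–5 h at 37°C in T cell medium with protein transport inhibitor, Fc-blocked 15 min on ice, and given fixable viability dye 30 min at 4°C. Surface staining, fix/perm and intracellular staining followed, then flow cytometry. Th1:Th2 = %CD3+CD4+IFN-γ+ / %CD3+CD4+IL-4+. CD8:Treg = %CD3+CD8+IFN-γ+ / %CD3+CD4+CD25+FoxP3+.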

[4] = system: recurrent glioblastoma (GBM); experiment: Clinical outcome: PFS, OS, MRI response; format: in vivo, human
How it was run: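 Oral dosing as weight-based powder reconstituted into a liquid suspension just before intake, BID on Mon/Wed/Fri for 2 weeks of each 28-day cycle, for up to 12 cycles or until progression. MRI at baseline, then about every 2–3 months, scored by iRANO on FLAIR and post-contrast T1WI. Intention-to-treat population. Kaplan–Meier estimates of PFS and OS, with OS counted from initial diagnosis.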

[5] = system: patients with recurrent malignant glioma; experiment: Phase I dose escalation; format: in vivo, human
How it was run: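 Dose assignment used accelerated titration, then 3 + 3. Planned levels were 1, 2, 4, 8 and 16 mg/kg, given BID on Mon/Wed/Fri for 2 weeks per 28-day cycle, as an oral suspension. Toxicity was assessed at baseline and before each cycle, graded by CTCAE v4.0. Dose was held for grade II toxicity and cut by 30% or one level for grade III. DSMB approval was required before each cohort change.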

[6] = three weeks after the last administration; range: 0.52-4.0; no reference given; cited from earlier work
[7] = PK of WP1066 in human plasma; format: in vivo; conditions: 1-8 mg/kg oral
[8] = system: glioma cancer cells; conditions: read-out: direct IC50 of glioma cancer cells; cited from earlier work
[9] = system: immune modulatory effects; conditions: cited from earlier work
[10] = i.v. 40 mg/kg, no reference given, cited from earlier work
[11] = system: genetically engineered murine models of gliomas; conditions: p < 0.01; cited from earlier work
[12] = no reference given, cited from earlier work
[13] = system: p-STAT3 (Y705) in PBMCs; experiment: Intracellular p-STAT3 staining of patient PBMCs by flow cytometry; format: in vivo, human
How it was run: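 Blood was processed at once because the p-STAT3 signal decays ex vivo. Ficoll-isolated PBMCs (6 × 10^6 in PBS) were fixed in 2% paraformaldehyde (final) for 10 min at 37°C, then permeabilised in ice-cold 90% methanol for 30 min. Staining was PE-anti-p-STAT3 (Y705) for 1 h at RT, in duplicate wells, with duplicate isotype-control wells and one unstained well. Duplicate specimens were run in parallel. Read-out was % p-STAT3+ PBMCs by flow cytometry versus baseline (0 h); paired t-test.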

[14] = 1 mg/kg, C1D1 0 h (baseline before first dose)
[15] = 2 mg/kg, C1D1 0 h (baseline before first dose)
[16] = 4 mg/kg, C1D1 0 h (baseline before first dose)
[17] = 8 mg/kg, C1D1 0 h (baseline before first dose)
[18] = count in enrolled patient population (n = 8), all dose levels
[19] = sum over all toxicities, enrolled patient population (n = 8)

C[C@H](NC(=O)/C(C#N)=C/c1cccc(Br)n1)c1ccccc1 [WP1066]
animals surviving long term [1]: 80%
therapeutic effect in combination with radiation therapy ([2]; GL261 glioma model, lost in immune-incompetent animals): long-term survivors and enhanced median survival time relative to monotherapy
therapeutic effect as monotherapy ([2]; preclinical murine studies, 60 mg/kg): failed to demonstrate any therapeutic effect
% IFN-γ+ CD8 T cells [3, 14]: 8.3%
% of FoxP3 Tregs [3, 14]: 6.9%
Th1 to Th2 ratio ([3]; 1 mg/kg, C1D1 0 h (baseline)): 0.3
Cytotoxic CD8 to Treg ratio ([3]; 1 mg/kg, C1D1 0 h (baseline)): 1.2
% IFN-γ+ CD8 T cells ([3]; 1 mg/kg, C1D8 4 h): 45.3%
% of FoxP3 Tregs ([3]; 1 mg/kg, C1D8 4 h): 3.9%
Th1 to Th2 ratio ([3]; 1 mg/kg, C1D8 4 h): 1.0
Cytotoxic CD8 to Treg ratio ([3]; 1 mg/kg, C1D8 4 h): 11.7
% IFN-γ+ CD8 T cells [3, 15]: 8.8%
% of FoxP3 Tregs [3, 15]: 8.8%
% IFN-γ+ CD8 T cells ([3]; 2 mg/kg, C1D8 4 h): 7.0%
% of FoxP3 Tregs ([3]; 2 mg/kg, C1D8 4 h): 7.6%
Th1 to Th2 ratio ([3]; 2 mg/kg, C1D8 4 h): 0.5
Cytotoxic CD8 to Treg ratio ([3]; 2 mg/kg, C1D8 4 h): 0.9
% IFN-γ+ CD8 T cells [3, 16]: 4.6% and 0.9% and 4.0%
% of FoxP3 Tregs [3, 16]: 5.3^§ % and 4.9% and 4.0%
% of FoxP3 Tregs ([3]; 4 mg/kg, C1D8 4 h): 8.4% and 5.9%
% IFN-γ+ CD8 T cells [3, 17]: 27.4% and 31.7%
% of FoxP3 Tregs [3, 17]: 3.7% and 2.4% and 6.9%
Cytotoxic CD8 to Treg ratio ([3]; 8 mg/kg, C1D1 0 h (baseline)): 7.4 and 4.6
% IFN-γ+ CD8 T cells ([3]; 8 mg/kg, C1D8 4 h): 3.6% and 0.1%
% of FoxP3 Tregs ([3]; 8 mg/kg, C1D8 4 h): 5.4% and 2.1% and 5.8%
Th1 to Th2 ratio ([3]; 8 mg/kg, C1D8 4 h): 2.4 and 1.8
FoxP3+ Tregs in PBMCs versus baseline ([3]; after 172 h of treatment): not significantly altered
6-month PFS (PFS6) rate ([4]; 8 patients): 0%
longest response duration ([4]; 8 patients): exceeded 3.25 months
estimated 1-year OS rate ([4]; Kaplan-Meier, 8 patients): 100%
median overall survival (OS) ([4]; from the time of the initial diagnosis, 95% CI: 22.5 months-NA months): 25 months
Survival weeks ([4]; individual patient at 1 mg/kg): Alive
Survival weeks ([4]; individual patient at 2 mg/kg): 65 weeks
Survival weeks ([4]; individual patients at 4 mg/kg, 4 mg/kg): 108 weeks and 109 weeks and 194 weeks
Survival weeks ([4]; individual patients at 8 mg/kg, 8 mg/kg): 115 weeks and 98 weeks and Alive
hematological events such as thrombocytopenia or lymphopenia ([5]; 8 patients, 1-8 mg/kg): no significant hematological events
treatment-related deaths ([5]; 8 patients, 1-8 mg/kg): No treatment-related deaths occurred
patients with the most common adverse event, grade 1 nausea and diarrhea ([5]; 8 patients, all dose levels): 50%
Alanine aminotransferase increased, Grade 1 [5, 18]: 1
Alanine aminotransferase increased, Grade 2 [5, 18]: 1
Cardiac disorders, other-sinus rhythm probable left atrial enlargement, Grade 1 [5, 18]: 1
Cholesterol high, Grade 1 [5, 18]: 1
Creatinine increase, Grade 1 [5, 18]: 1
Diarrhea, Grade 1 [5, 18]: 4
Diarrhea, Grade 2 [5, 18]: 1
Gastrointestinal disturbance, Grade 1 [5, 18]: 1
Heartburn, Grade 1 [5, 18]: 1
Lymphocyte count decrease, Grade 1 [5, 18]: 1
Lymphocyte count decrease, Grade 2 [5, 18]: 3
Lymphocyte count decrease, Grade 3 [5, 18]: 0
Lymphocyte count decrease, Grade 4 [5, 18]: 0
Lymphocyte count decrease, Grade 5 [5, 18]: 0
Nausea, Grade 1 [5, 18]: 4
Neutrophil count decreased, Grade 1 [5, 18]: 2
Neutrophil count decreased, Grade 2 [5, 18]: 0
Neutrophil count decreased, Grade 3 [5, 18]: 0
Neutrophil count decreased, Grade 4 [5, 18]: 0
Neutrophil count decreased, Grade 5 [5, 18]: 0
Platelet count decrease, Grade 1 [5, 18]: 1
Platelet count decrease, Grade 2 [5, 18]: 0
Platelet count decrease, Grade 3 [5, 18]: 0
Platelet count decrease, Grade 4 [5, 18]: 0
Platelet count decrease, Grade 5 [5, 18]: 0
Vomiting, Grade 1 [5, 18]: 1
White blood cell decrease, Grade 1 [5, 18]: 3
White blood cell decrease, Grade 2 [5, 18]: 1
White blood cell decrease, Grade 3 [5, 18]: 0
White blood cell decrease, Grade 4 [5, 18]: 0
White blood cell decrease, Grade 5 [5, 18]: 0
tolerability of the oral formulation ([5]; dose level 4 (8 mg/kg), all three subjects): oral aversion to the formulation
Total toxicities, Grade 2 [5, 19]: 6
Total toxicities, Grade 3 [5, 19]: 0
Total toxicities, Grade 4 [5, 19]: 0
Total toxicities, Grade 5 [5, 19]: 0
concentration within orthotopic brain tumors [6]: 2.3 µM
dose dependence of Cmax [7]: dose dependent increase in the Cmax
IC50 [8]: 2 to 5 µM
concentration at which immune modulatory effects start [9]: around 0.1 μM
mean concentration within the brain ([10]; at 15 min): 162 µM
mean concentration within the brain ([10]; at 6 h): 6 µM
increase in median survival time [11]: 55.5%
oral bioavailability ([12]; methylcellulose-based oral nanoparticle formulation): approximately 30%
mean peak plasma concentration ([12]; preclinical dose of 40 mg/kg): 4.31 µM
% of p-STAT3+ PBMC [13, 14]: 39.9%
% of p-STAT3+ PBMC ([13]; 1 mg/kg, C1D1 4 h): 33.4%
% of p-STAT3+ PBMC ([13]; 1 mg/kg, C1D2 0 h): 31.8%
% of p-STAT3+ PBMC ([13]; 1 mg/kg, C1D8 0 h): 19.3%
% of p-STAT3+ PBMC ([13]; 1 mg/kg, C1D8 4 h): 15.7%
% of p-STAT3+ PBMC [13, 15]: 38.1%
% of p-STAT3+ PBMC ([13]; 2 mg/kg, C1D1 4 h): 33.8%
% of p-STAT3+ PBMC ([13]; 2 mg/kg, C1D2 0 h): 31.5%
% of p-STAT3+ PBMC ([13]; 2 mg/kg, C1D8 0 h): 27.6%
% of p-STAT3+ PBMC ([13]; 2 mg/kg, C1D8 4 h): 34.8%
% of p-STAT3+ PBMC [13, 16]: 35.0% and 27.8% and 35.9%
% of p-STAT3+ PBMC ([13]; 4 mg/kg, C1D1 4 h): 28.2% and 30.9% and 36.0%
% of p-STAT3+ PBMC ([13]; 4 mg/kg, C1D2 0 h): 26.9% and 29.7% and 45.8%
% of p-STAT3+ PBMC ([13]; 4 mg/kg, C1D8 0 h): 37.7% and 27.3%
% of p-STAT3+ PBMC ([13]; 4 mg/kg, C1D8 4 h): 22.7% and 21.1% and 35.3%
lowest dose with p-STAT3 suppression in peripheral blood (PBMCs) ([13]; oral BID, longitudinal administration): 1 mg/kg

Reference: paper PMC9134932 (CNS Oncology, 2022)
